Bounds are passed on as bounds.

Drawing on ChEMBL document CHEMBL3259682, “Synthesis, β-haematin inhibition, and in vitro antimalarial testing of isocryptolepine analogues: SAR study of indolo[3,2-c]quinolines with various substituents at C2, C6, and N11” (Bioorg Med Chem, 2014), this text covers IC50, selectivity ratio and Ratio IC50 for 38 compounds.

Data set [1] in a line: Binding affinity to haematin assessed as inhibition of beta-haematin formation after 5 to 6 hrs by pyridine-ferrichrome-based method. Put shortly:
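Detergent (NP-40) mediated β-haematin formation assay, run manually. Compounds came from 20, 2 and 0.4 mM DMSO stocks, tested at 0–1000 µM final. Haematin was 100 µM final in 0.5 M acetate buffer, pH 4.8. Incubation was 5–6 h at 37 °C. Read-out used the pyridine-ferrichrome method with UV–vis absorbance. IC₅₀ came from sigmoidal dose–response fits.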

The test system of data set [2] is L6. The data set is described as follows: Cytotoxicity against rat L6 cells after 70 hrs by Alamar Blue assay. Type of data set: functional, cell-based. Conditions: L6, 70 h. Put shortly: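 Rat skeletal myoblast L6 cells, 4000 per well, in RPMI 1640 with 1% L-glutamine and 10% fetal bovine serum. Eleven 3-fold serial drug dilutions were tested. Alamar Blue was added for a final 2 h. Fluorescence was read at excitation 536 nm and emission 588 nm. IC₅₀ is the mean of two independent assays.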

A short description of data set [3]: Selectivity index, ratio of IC50 for rat L6 cells to IC50 for erythrocytic stage of chloroquine-sensitive Plasmodium falciparum NF54. The class given is toxicity, cell-based. Conditions: read-out: Ratio IC50. Put shortly:
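Selectivity index is the L6 cytotoxicity IC₅₀ divided by the NF54 antiplasmodial IC₅₀. Each IC₅₀ is the mean of two independent assays.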

For data set [4], the system named is Plasmodium falciparum. In words: Antimalarial activity against erythrocytic stage of chloroquine-sensitive Plasmodium falciparum NF54 after 48 hrs by [3H]-hypoxanthine incorporation assay. The class given is functional, organism-based. Put shortly:
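³H-hypoxanthine incorporation against P. falciparum NF54. DMSO stocks at 10 mg/mL were added to cultures in hypoxanthine-free RPMI 1640 with HEPES, NaHCO₃, neomycin and Albumax, using human A⁺ red cells at 2.5% haematocrit and 0.3% parasitaemia. Eleven 3-fold serial dilutions were tested. Incubation was under 4% CO₂/3% O₂/93% N₂. ³H-hypoxanthine was added after 48 h, followed by a further 24 h. Cells were harvested onto glass-fibre filters. IC₅₀ is the mean of two independent assays.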

For data set [5], the system named is Plasmodium falciparum. The data set is described as follows: Antimalarial activity against erythrocytic stage of chloroquine/pyrimethamine-resistant Plasmodium falciparum K1 after 48 hrs by [3H]-hypoxanthine incorporation assay. Type of data set: functional, organism-based. Put shortly:
(§1)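 Chloroquine/pyrimethamine-resistant K1 and drug-susceptible NF54 P. falciparum were grown in hypoxanthine-free RPMI 1640 with HEPES, NaHCO₃, neomycin and Albumax, in human A⁺ erythrocytes at 2.5% haematocrit and 0.3% parasitaemia. DMSO stocks were 10 mg/mL, tested in eleven 3-fold dilutions under 4% CO₂/3% O₂/93% N₂. ³H-hypoxanthine was added at 48 h, then 24 h more before filter harvest. IC₅₀ is the mean of two assays; RI = K1/NF54 IC₅₀.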

Data set [6] is described as follows: Resistance index, ratio of IC50 for chloroquine/pyrimethamine-resistant Plasmodium falciparum K1 to IC50 for erythrocytic stage of chloroquine-sensitive Plasmodium falciparum NF54. The class given is functional. Put shortly:
as §1

Data set [7] is described as follows: Selectivity index, ratio of IC50 for rat L6 cells to IC50 for chloroquine/pyrimethamine-resistant Plasmodium falciparum K1. Type of data set: toxicity, cell-based. Conditions: read-out: Ratio IC50.

Take `NCCCNc1nc2ccc(Br)cc2c2[nH]c3ccccc3c12`: the values for the concentration for half-maximal inhibition (IC50) in data set [1], in data set [2] and in data set [4] were 19.4 µM, 0.891 µM and 0.0081 µM, respectively. Further, the selectivity ratio in data set [3] was 110.
In the case of `OCCNc1nc2ccccc2c2[nH]c3ccccc3c12`, the IC50 in data set [1] amounted to 200 µM; in data set [2], 0.891 µM; in data set [4], 0.141 µM. Further, in data set [3], the selectivity ratio was 6.3.
As to `Cn1c2ccccc2c2c(NCCCN)nc3ccc(Br)cc3c21`, the half-inhibitory concentration (IC50) turned out to be 26.6 µM in data set [1], 0.825 µM in data set [2] and 0.0313 µM in data set [4]. Further, the selectivity ratio in data set [3] was determined as 26.3.
`Cc1ccc2nc(NCCCN)c3c4ccccc4n(C)c3c2c1`: the IC50 amounted to 29.5 µM in data set [1], 0.192 µM in data set [2] and 0.0314 µM in data set [4]. For the same compound, the selectivity ratio in data set [3] amounted to 6.1.
With `O=C(NCCCNc1nc2cccc(Br)c2c2[nH]c3ccccc3c12)Nc1ccccc1`, the results for the IC50 in data set [1], in data set [2] and in data set [4] were 22 µM, 3.62 µM and 0.289 µM, respectively. For the same compound, the selectivity ratio in data set [3] was found to be 12.6.
`NCCCCCNc1nc2ccccc2c2[nH]c3ccccc3c12`: the IC50 in data set [1] came to 81 µM; in data set [5], 0.0251 µM; in data set [2], 0.817 µM; in data set [4] it was 0.0126 µM. In addition, the Ratio IC50 in data set [6] turned out to be 2. Also, the results for the selectivity ratio in data set [7] and in data set [3] were 32.5 and 64.8, respectively.
Consider `c1ccc(CNc2nc3ccccc3c3[nH]c4ccccc4c23)cc1`, for which the results for the IC50 in data set [1], in data set [2] and in data set [4] were 30.6 µM, 2.93 µM and 0.0186 µM, respectively. Moreover, the selectivity ratio in data set [3] was found to be 158.
Take `CCN(CC)C(=O)NCCCNc1nc2ccccc2c2[nH]c3ccccc3c12`: the IC50 in data set [1] stood at 39.2 µM; in data set [2], 3.57 µM; in data set [4], 0.0411 µM. Moreover, in data set [3], the selectivity ratio was determined as 86.8.
Turning to `O=C(NCCCNc1nc2ccccc2c2[nH]c3ccccc3c12)c1cccs1`, the IC50 came out at 24.1 µM in data set [1], 0.0849 µM in data set [5], 3.5 µM in data set [2] and 0.0724 µM in data set [4]. In data set [6], the Ratio IC50 is 1.2. Further, the figures for the selectivity ratio in data set [7] and in data set [3] were 41.2 and 48.3, respectively.
`CC(CN)CNc1nc2ccc(Cl)cc2c2[nH]c3ccccc3c12` (configuration not stated): the IC50 stood at 12.7 µM in data set [1], 0.059 µM in data set [5], 1.92 µM in data set [2] and 0.0295 µM in data set [4]. Moreover, the Ratio IC50 in data set [6] came to 2. Further, the results for the selectivity ratio in data set [7] and in data set [3] were 32.5 and 65, respectively.
Take `Cn1c2ccccc2c2c(NCC(C)(C)CN)nc3ccccc3c21`: the IC50 in data set [1] amounted to 1000 µM; in data set [2], 0.259 µM; in data set [4], 0.274 µM. For the same compound, the selectivity ratio in data set [3] came to 0.9.
`CCN(CC)CCCC(C)Nc1ccnc2cc(Cl)ccc12` (configuration not stated) [CHLOROQUINE]: in data set [1], the IC50 came out at 30 µM.
`CC(C)(CN)CNc1nc2ccc(Cl)cc2c2[nH]c3ccccc3c12`: the IC50 in data set [1] worked out at 20.7 µM; in data set [5], 0.051 µM; in data set [2], 1.84 µM; in data set [4], 0.0255 µM. In addition, in data set [6], the Ratio IC50 is 2. Also, the selectivity ratio in data set [7] was 36.1; in data set [3], 72.1.
For the compound `NCCCCNc1nc2ccccc2c2[nH]c3ccccc3c12`, the figures for the concentration for half-maximal inhibition (IC50) in data set [1], in data set [2] and in data set [4] were 62 µM, 0.739 µM and 0.0361 µM, respectively. Also, the selectivity ratio in data set [3] was found to be 20.5.
In the case of `NCCCCCCNc1nc2ccccc2c2[nH]c3ccccc3c12`, the IC50 in data set [1] came out at 49.6 µM; in data set [5], 0.0902 µM; in data set [2], 1.18 µM; in data set [4], 0.015 µM. For the same compound, in data set [6], the Ratio IC50 was 6. In addition, the selectivity ratio in data set [7] was 13.1; in data set [3] it was 78.8.
Regarding `CN(C)CCCNc1nc2ccc(Br)cc2c2c1c1ccccc1n2C`, the IC50 was determined as 39.9 µM in data set [1], 0.457 µM in data set [2] and 0.0486 µM in data set [4]. For the same compound, the selectivity ratio in data set [3] turned out to be 9.4.
For `COc1ccc(Nc2nc3ccccc3c3[nH]c4ccccc4c23)c(OC)c1`, the IC50 in data set [1] was 44.1 µM; in data set [2] it was 15.2 µM; in data set [4], 0.317 µM. The selectivity ratio in data set [3] stood at 48.
Consider `C[C@@H]1CC[C@H]2[C@@H](C)C(=O)O[C@@H]3O[C@@]4(C)CC[C@@H]1[C@]32OO4` [ARTEMISININ], for which the IC50 turned out to be 0.0028 µM in data set [5] and 0.0043 µM in data set [4]. For the same compound, the Ratio IC50 in data set [6] is 0.7.
Take `CCN(CC)Cc1cc(Nc2ccnc3cc(Cl)ccc23)ccc1O`: in data set [1], the IC50 turned out to be 11 µM.
As for `COc1ccc2nc(NCCCN)c3c4ccccc4n(C)c3c2c1`, the IC50 amounted to 56.9 µM in data set [1], 0.138 µM in data set [2] and 0.0329 µM in data set [4]. In data set [3], the selectivity ratio is 4.2.
The matching figures for `Cn1c2ccccc2c2c(NCCCNC(=O)Nc3ccccc3)nc3ccccc3c21`: 22.7 µM, 0.108 µM, 0.0073 µM and 14.8.
For `Cn1cc2c3ccccc3nc-2c2ccccc21` [ISOCRYPTOLEPINE], the selectivity ratio in data set [7] amounted to 1.5.
With `Cn1c2ccccc2c2c(NCCCN)nc3ccc(F)cc3c21`, the IC50 turned out to be 25.8 µM in data set [1], 0.292 µM in data set [2] and 0.0527 µM in data set [4]. Further, in data set [3], the selectivity ratio was 5.5.
The matching figures for `Cn1c2ccccc2c2c(Cl)nc3ccccc3c21`: greater than 1000 µM, 17.3 µM, 7.39 µM and 2.3.
For `OCCCNc1nc2ccccc2c2[nH]c3ccccc3c12` the same measures were 287 µM, 0.717 µM, 0.227 µM and 3.2.
The matching figures for `CN(C)CCCNc1nc2ccc(Cl)cc2c2c1c1ccccc1n2C`: 25.9 µM, 0.313 µM, 0.0409 µM and 7.7.
For `c1ccc2c(c1)nc(N1CCCNCC1)c1c3ccccc3[nH]c21`, the IC50 in data set [1] came out at 171 µM; in data set [2] it was 4.11 µM; in data set [4] it was 0.0632 µM. For the same compound, the selectivity ratio in data set [3] worked out at 65.
The matching figures for `O=C(NCCCNc1nc2ccc([N+](=O)[O-])cc2c2[nH]c3ccccc3c12)Nc1ccccc1`: 15.2 µM, 4.64 µM, 0.0242 µM and 192.
For `Cn1c2ccccc2c2c(NCC(C)(C)CN)nc3ccc(Cl)cc3c21` the same measures were 38.4 µM, 0.425 µM, 0.0954 µM and 4.5.
For `CS(=O)(=O)NCCCNc1nc2ccccc2c2[nH]c3ccccc3c12` the same measures were 118 µM, 1.06 µM, 0.0543 µM and 19.6.
`Clc1nc2ccccc2c2[nH]c3ccccc3c12`: the IC50 in data set [1] was greater than 1000 µM; in data set [2] it was 193 µM; in data set [4], 10.2 µM. For the same compound, in data set [3], the selectivity ratio is 18.9.
Turning to `CN(C)CCCNc1nc2ccccc2c2c1c1ccccc1n2C`, the half-maximal inhibitory concentration (IC50) was greater than 1000 µM in data set [1], 0.701 µM in data set [2] and 0.0932 µM in data set [4]. The selectivity ratio in data set [3] was 7.5.
The matching figures for `c1ccc2c(c1)nc(NCC1CCCO1)c1c3ccccc3[nH]c21` (configuration not stated): 148 µM, 2.05 µM, 0.113 µM and 18.1.
For `Cc1ccc2nc(NCCCN)c3c4ccccc4[nH]c3c2c1` the same measures were 60.9 µM, 0.322 µM, 0.0361 µM and 8.9.
For `NCCCNc1nc2ccc(F)cc2c2[nH]c3ccccc3c12` the same measures were 14.3 µM, 0.639 µM, 0.013 µM and 49.1.
On to `NCCCN1CCN(CCCNc2nc3ccccc3c3[nH]c4ccccc4c23)CC1`, for which the IC50 was 62.4 µM in data set [1], 1.78 µM in data set [2] and 0.0264 µM in data set [4]. For the same compound, the selectivity ratio in data set [3] came to 67.3.
For `Cn1c2ccccc2c2c(NCCCN)nc3ccc(Cl)cc3c21` the same measures were 28 µM, 0.62 µM, 0.0354 µM and 17.5.
For `Cn1c2ccccc2c2c(NCC(C)(C)CN)nc3ccc(Br)cc3c21` the same measures were 41.2 µM, 0.576 µM, 0.0583 µM and 9.9.
